# From PubChem BioAssay
# GASC1 inh: blocks human GASC-1 (KDM4C) demethylase activity. GST-KDM4C 2-372, H3K9me3 peptide, LANCE TR-FRET. inhibition, % at 12.5 µM. Q9H3R0. hit rate 0.15% among 96,000;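 active means mean replicate inhibition above about 25%, with at least 55% of replicates also reaching it, limit read from the data, passing the limit was not always enough; inconclusive means only one of those two conditions met; inactive means neither condition met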
# Target sequence (Q9H3R0 2-372 limits assumed): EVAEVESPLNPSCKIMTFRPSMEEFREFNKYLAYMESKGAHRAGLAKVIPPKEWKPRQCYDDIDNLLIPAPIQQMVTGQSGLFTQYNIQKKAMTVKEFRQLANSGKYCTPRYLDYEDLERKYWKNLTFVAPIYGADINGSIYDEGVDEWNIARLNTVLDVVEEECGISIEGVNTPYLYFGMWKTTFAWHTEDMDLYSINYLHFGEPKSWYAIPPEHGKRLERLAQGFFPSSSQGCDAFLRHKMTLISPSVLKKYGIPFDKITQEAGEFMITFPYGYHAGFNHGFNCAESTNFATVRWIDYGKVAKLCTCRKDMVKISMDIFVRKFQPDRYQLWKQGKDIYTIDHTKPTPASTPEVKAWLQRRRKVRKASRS
#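 Test system – GST-tagged GASC-1 (JMJD2C) catalytic fragment, aa 2-372 · Medium – HEPES buffer, pH 7.5, plus ascorbate · Reagent – H3K9me3 peptide with Fe(II)/2OG · Compound – one test concentration per compound · Timing – 30 min reaction, 60 min detection, RT · Technique – TR-FRET with Eu antibody and ULight streptavidin, EDTA stop · Read-out basis – inhibition from TR-FRET ratio decrease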
# Pf Dd2 inh: blocks growth of Plasmodium falciparum Dd2 parasites; P. falciparum Dd2 growth, SYBR Green, 72 h; active compounds read low; activity change, % at 10 µM; hit rate 2.3% among 94,000; in the data active means activity change below about -80%; inconclusive means no clear call, values can overlap the other calls
# IDH1 R132H inh: inhibitors of human IDH1 R132H; O75874; IDH1 R132H reductase, diaphorase/resazurin fluorescence, 60 min; inhibition, % at 10 µM; hit rate 0.18% among 70,000; AID 624101; in the data active means inhibition above about 34%; inconclusive means no clear call, values can overlap the other calls; inactive means below about 11%;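 further: 0% = DMSO and 100% = no enzyme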
# T cruzi growth-1: blocks T. cruzi growth in NIH3T3 culture | inhibition, % at 8.34 µM | hit rate 5.9% among 77,000 | T. cruzi beta-gal in NIH3T3, GalScreen luminescence, 90 h;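 active means mean inhibition above about 93%, with at least 55% of replicates each passing it, limit read from the data, passing the limit was not always enough; inconclusive means only one of those two conditions holds; inactive means neither condition holds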
# T cruzi growth-2: blocks T. cruzi growth in NIH3T3 host cells | shares compounds with T cruzi growth-1 | T. cruzi beta-gal in NIH3T3, GalScreen luminescence, 90 h | inhibition, % at 8.35 µM | hit rate 72% among 5,600 | AID 651739;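 active means mean replicate inhibition above about 95% and at least 55% of replicates individually reaching it, limit read from the data; inconclusive means only one of the two criteria is met; inactive means neither criterion is met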
# T cruzi growth-3: Trypanosoma cruzi proliferation inhibition | AID 651740 | hit rate 21% among 5,600 | inhibition, % at 2.09 µM | shares compounds with T cruzi growth-1 | T. cruzi beta-gal in NIH3T3, GalScreen luminescence, 90 h;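 active means mean inhibition above about 95%, with at least 55% of replicates also reaching it, limit read from the data; inconclusive means meets just one of the two conditions; inactive means meets neither condition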;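 further: plate controls were neutral control median for no effect and positive control median for full effect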
# NIH3T3 tox: kills mouse NIH/3T3 fibroblasts; NIH/3T3 viability, CellTiter-Glo ATP luminescence, 90 h; hit rate 14% among 5,600; cytotoxicity (signal decrease), % at 8.35 µM; shares compounds with T cruzi growth-1; AID 651742;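 active means mean signal decrease across replicates above about 35% based on untreated-well scatter, with enough replicates individually passing, limit read from the data; inconclusive means no rule stated though some were filed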;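 further: 0% = median of neutral control wells and 100% = median of positive control wells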
# 3T3 cytotox 2: NIH/3T3 (mouse) viability loss; shares compounds with T cruzi growth-1; NIH/3T3 viability, CellTiter-Glo ATP luminescence, 90 h; inhibition, % at 24.9 µM; hit rate 56% among 5,600; AID 651744;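 active means mean loss of cell viability signal at or above a set limit, and enough replicates individually reaching it; inconclusive means meets only the mean limit or only the replicate share; inactive means meets neither condition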;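 further: 0% = median of neutral control wells and 100% = median of positive control wells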
# The depositor's hits bear a star; ? = inconclusive; / = no result given. In the library only some 5.8% were active in any assay of this set; here they are far more common.
SMILES,GASC1 inh,Pf Dd2 inh,IDH1 R132H inh,T cruzi growth-1,T cruzi growth-2,T cruzi growth-3,NIH3T3 tox,3T3 cytotox 2
C[C@H](CO)N1C[C@H](C)[C@@H](CN(C)S(=O)(=O)c2ccc(F)cc2)OCCCC[C@H](C)Oc2ccc(NC(=O)Nc3ccc4c(c3)OCO4)cc2C1=O,17.5,-40.4,4.2,99.9*,110.1*,62.2,-23.2,4.1
Cc1cc(C(=O)Nc2cccc3c2O[C@@H](CN(C)C(=O)Nc2ccccc2)[C@H](C)CN([C@H](C)CO)C3=O)n(C)n1,-4.7,-3.0,1.4,30.1,/,/,/,/
COc1ccc(NC(=O)Nc2ccc3c(c2)C(=O)N([C@H](C)CO)C[C@@H](C)[C@H](CN(C)C(=O)NC2CCCCC2)OCCCC[C@@H](C)O3)cc1,0.5,-54.2,/,99.7*,106.9*,68.0,-24.0,-27.8
Cc1ccc(S(=O)(=O)Nc2cccc3c2O[C@@H](CN(C)Cc2ccc(C(F)(F)F)cc2)[C@@H](C)CN([C@H](C)CO)C3=O)cc1,-1.2,-12.8,1.5,102.3*,108.6*,68.3,29.5,87.0*
C[C@@H]1CN([C@@H](C)CO)S(=O)(=O)c2ccc(-c3cccc(F)c3)cc2O[C@H]1CN(C)S(=O)(=O)c1ccc(F)cc1,1.0,-78.5,/,112.7*,100.6*,107.9*,48.8*,47.8*
C[C@@H]1CN([C@H](C)CO)S(=O)(=O)c2ccc(-c3ccccc3F)cc2O[C@@H]1CN(C)Cc1cccnc1,2.2,-5.4,4.7,74.7,/,/,/,/
O=C(Nc1cccc(F)c1)N1CC(=O)N2[C@H](C1)[C@@H](c1ccc(-c3ccccc3)cc1)[C@@H]2CO,-1.7,-7.3,/,/,/,/,/,/
C[C@H](CO)N1C[C@H](C)[C@H](CN(C)Cc2ccc3c(c2)OCO3)Oc2ncc(/C=C/c3ccccc3)cc2C1=O,-0.6,-66.4,1.4,111.4*,97.8*,63.9,27.7,103.3*
COc1ccc(CN(C)C[C@H]2OCCCC[C@@H](C)Oc3ccc(NS(=O)(=O)c4ccc(OC)cc4)cc3C(=O)N([C@@H](C)CO)C[C@H]2C)cc1,-0.1,-42.4,-1.2,37.3,/,/,/,/
Cc1ccccc1-c1ccc([C@@H]2[C@H](CO)N3CCCCN(C(=O)CN4CCOCC4)C[C@@H]23)cc1,1.6,-33.9,/,101.0*,83.7,47.1,36.0*,32.1*
C[C@H](CO)N1C[C@H](C)[C@H](CN(C)Cc2ccncc2)Oc2ncc(/C=C/c3ccccc3)cc2C1=O,0.2,-13.5,0.4,61.2,/,/,/,/
C/C=C/c1ccc2c(c1)O[C@@H](CN(C)Cc1ccc(F)cc1)[C@H](C)CN([C@H](C)CO)S2(=O)=O,0.4,-51.9,0.1,118.7*,97.9*,110.2*,51.6*,105.4*
COc1ccc(NC(=O)N(C)C[C@@H]2OCCCC[C@@H](C)Oc3ccc(NC(=O)C4CCCCC4)cc3C(=O)N([C@H](C)CO)C[C@H]2C)cc1,-1.0,-56.3,1.5,22.4,/,/,/,/
COc1ccc(S(=O)(=O)N(C)C[C@@H]2Oc3ncc(-c4cccc(C(F)(F)F)c4)cc3C(=O)N([C@H](C)CO)C[C@@H]2C)cc1,0.6,-56.1,-0.3,106.5*,107.0*,47.7,7.7,48.6*
COc1ccc(-c2ccc([C@@H]3[C@H](C#N)N(C(=O)c4cccc(F)c4)[C@H]3CO)cc2)cc1,-4.9,12.0,/,103.3*,105.3*,40.8,9.0,30.7*
C[C@@H]1CN([C@@H](C)CO)S(=O)(=O)c2ccc(C#CCN(C)C)cc2O[C@@H]1CN(C)C(=O)C1CCC1,1.0,1.7,/,94.0,/,/,/,/
O=C(NCC[C@@H]1CC[C@H](NS(=O)(=O)Cc2ccccc2)[C@H](CO)O1)C1CCCC1,1.6,-0.7,0.3,/,/,/,/,/
O=C(C[C@H]1C=C[C@H](NC(=O)Cc2ccccn2)[C@@H](CO)O1)NCCc1ccncc1,1.1,18.7,0.3,-71.5,/,/,/,/
CC(C)(Oc1ccc(Cl)cc1)C(=O)NCc1ccccn1,/,/,-0.7,/,/,/,/,/
Cc1ccc(-c2ccc([C@@H]3[C@H](CO)N4CCCCN(C(=O)c5ccc(F)cc5)C[C@@H]34)cc2)cc1,-0.9,-71.9,/,110.5*,97.9*,64.5,?,103.3*
O=C([C@@H]1N[C@@H]2c3ccc(-c4ccccc4)c(=O)n3C[C@@H]2[C@H]1CO)N1CCOCC1,0.2,1.2,/,-43.7,/,/,/,/
COc1ccc(C)cc1NC(=O)CS(=O)(=O)c1ccccc1,/,/,0.3,/,/,/,/,/
C[C@@H]1CCCCO[C@@H](CN(C)S(=O)(=O)c2ccccc2)[C@@H](C)CN([C@@H](C)CO)C(=O)c2cc(NS(=O)(=O)c3ccc(Cl)cc3)ccc2O1,1.1,-34.2,/,117.5*,101.0*,74.4,4.5,17.8
CNC[C@@H]1Oc2ccc(NC(=O)Nc3ccc(C(F)(F)F)cc3)cc2CC(=O)N([C@@H](C)CO)C[C@H]1C,-2.1,15.5,3.7,11.4,/,/,/,/
COc1ccc(C#Cc2ccc([C@@H]3[C@H](CO)N4CCCCN(C(=O)Nc5ccc(F)cc5)C[C@@H]34)cc2)cc1,-0.4,-67.0,/,111.3*,105.0*,109.4*,119.2*,103.2*
SMILES,GASC1 inh,Pf Dd2 inh,IDH1 R132H inh,T cruzi growth-1,T cruzi growth-2,T cruzi growth-3,NIH3T3 tox,3T3 cytotox 2
OC[C@@H]1[C@@H](c2ccc(C#Cc3ccccc3)cc2)[C@H]2CN(Cc3cncnc3)CCCCN12,-0.9,-32.0,/,69.7,/,/,/,/
C[C@H](CO)N1C[C@H](C)[C@H](CN(C)C(=O)c2ccc(F)cc2)OCc2ccccc2-c2ccccc2C1=O,0.6,-26.7,-3.1,43.6,/,/,/,/
C[C@H]1CN([C@@H](C)CO)S(=O)(=O)c2ccc(C#CCN(C)C)cc2O[C@H]1CN(C)C(=O)C1CC1,2.6,-3.7,/,89.5,/,/,/,/
O=C(CSc1nnnn1-c1ccccc1)Nc1ccc(Br)c(Cl)c1,/,/,-0.1,/,/,/,/,/
C[C@H]1CN([C@@H](C)CO)C(=O)Cc2cc(NS(=O)(=O)c3ccc(F)cc3)ccc2O[C@H]1CN(C)CC1CCCCC1,-1.6,-30.4,-0.4,66.9,/,/,/,/
C[C@H](CO)N1C[C@H](C)[C@@H](CN(C)CC2CCCCC2)Oc2c(NC(=O)C3CCOCC3)cccc2C1=O,-0.2,-15.0,6.4,9.0,/,/,/,/
C[C@H](CO)N1C[C@H](C)[C@@H](CN(C)Cc2ccccc2)Oc2cc(Br)ccc2S1(=O)=O,2.8,-20.7,-0.4,104.3,/,/,/,/
C[C@@H]1CCCCO[C@@H](CN(C)Cc2ccc3c(c2)OCO3)[C@H](C)CN([C@@H](C)CO)C(=O)c2cc(NC(=O)Nc3ccc4c(c3)OCO4)ccc2O1,-0.7,-65.2,/,103.1*,99.2*,20.2,18.8,20.6
C[C@H](CO)N1C[C@H](C)[C@H](CN(C)Cc2ccc(Oc3ccccc3)cc2)Oc2ccc(N(C)C)cc2CC1=O,0.1,-25.0,/,65.3,/,/,/,/
